MPTP block = mitochondrial permeability transition pore inhibitors, primary screen, biochemical, isolated mouse mitochondria, absorbance; Ca2+ swelling absorbance, 30 min; inhibition, % at 10 µM; 360,000 tested, 1.4% active;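 active = inhibition of 50% or more, scaled per plate between neutral and stimulator controls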;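 note: 0% = DMSO wells given calcium and 100% = 1 mM EGTA wells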
aDG glyco up = activators of alpha-DG glycosylation, primary screen, uHTS, Pro5-aDG cells, AlphaScreen; alpha-DG glycosylation AlphaScreen (IIH6); 0% Pro5, 100% B10-LARGE cell signal; activation, % at 10 µM; 360,000 tested, 0.22% active; AID 624168, 2012;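 active = activation of at least 8% versus controls, or a plate z-score of at least 8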;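 note: Pro5 are CHO cells carrying HIG-tagged alpha-DG that lacks glycosylation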
NR3A LBD binder = binders of NR3A ligand-binding domain, primary screen, biophysical, differential scanning fluorimetry, uHTS; Glutamate receptor ionotropic, NMDA 3A (GRIN3A) ligand-binding domain; NR3A LBD differential scanning fluorimetry, Tm shift; 0% = protein alone, 100% = glycine-bound protein; Tm shift relative to glycine control, % at 25 µM; 340,000 tested, 2.5% active; AID 1259313, 2017;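 active = melting temperature shift of at least 10% of the positive control shift, at one fixed dose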
procasp7 counter = procaspase-7 activators, primary screen, counter-screen for procaspase-3 activator project, biochemical, absorbance, HTS, human. recombinant procaspase-7, Ac-DEVD-pNA absorbance 405 nm; D23A/D198A/D206A triple mutant, cannot self-cleave; scale: DMSO 0, 5 µM enzyme 100. activation, % at 8.5 µM. 330,000 tested, 0.093% active. AID 463210, 2010;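 active = percent activation above the screen-wide mean plus 3 SD, cut at about 25% in these data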
Target sequence (P55210 whole entry D23A/D198A/D206A): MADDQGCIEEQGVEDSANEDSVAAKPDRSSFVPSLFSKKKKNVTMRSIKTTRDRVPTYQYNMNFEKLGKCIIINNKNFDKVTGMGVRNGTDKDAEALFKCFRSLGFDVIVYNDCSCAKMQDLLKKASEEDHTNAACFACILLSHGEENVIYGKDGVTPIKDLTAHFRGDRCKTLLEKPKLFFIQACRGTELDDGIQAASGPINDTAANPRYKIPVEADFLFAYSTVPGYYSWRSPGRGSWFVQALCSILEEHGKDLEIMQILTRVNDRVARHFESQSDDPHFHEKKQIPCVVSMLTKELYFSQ
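Replicates: singlicate. Assay system: Procaspase-7 triple mutant (PC-7 D3A). Signal: 405 nm absorbance of p-nitroaniline. Times: 1 h preincubation, 2 h reaction. Buffer or medium: Zinc-free HEPES pH 7.4 with 300 mM NaCl, 0.01% Triton X-100. Also added: DEVD-pNA substrate. Benchmarks: DMSO wells as 0%, DMSO with 5 µM added PC-7 as 100%.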
procasp3 activ = activators of human procaspase-3 D3A mutant, primary screen, biochemical, absorbance, PC-3 D3A mutant, single concentration | Caspase-3 (Homo sapiens), P42574 | recombinant procaspase-3 D3A, Ac-DEVD-pNA absorbance 405 nm | activation, % at 8.5 µM | 330,000 tested, 0.11% active | AID 463141, 2010;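 active = activation above the mean of all tested compounds plus 3 SD, cut at about 21% in these data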;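 note: 0% = DMSO alone and 100% = DMSO wells spiked with extra 5 µM PC-3 D3A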
Target sequence (P42574 whole entry D9A/D28A/D175A): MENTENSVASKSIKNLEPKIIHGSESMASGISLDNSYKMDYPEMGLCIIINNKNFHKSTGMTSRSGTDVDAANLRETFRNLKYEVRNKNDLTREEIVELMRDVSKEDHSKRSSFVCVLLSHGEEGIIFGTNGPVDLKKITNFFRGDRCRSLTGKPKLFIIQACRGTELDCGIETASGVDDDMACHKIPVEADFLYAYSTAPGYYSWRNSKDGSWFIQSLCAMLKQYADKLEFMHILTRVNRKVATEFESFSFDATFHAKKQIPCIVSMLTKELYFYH
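Evaluation: percent activation relative to control range; Material: Procaspase-3 D3A mutant, all three cleavage aspartates alanine; Compound: single dose, 8.5 µM nominal compound, 0.8% DMSO; Replication: one well per compound; Signal: absorbance at 405 nm, 0 and 120 min; Schedule: 1 h preincubation plus 2 h reaction at 25 °C.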
* hit, by the source's call; x = no result shown; ! = not active in a repeat. Shown are actives, neighbours in structure and some others; about 3.7% of the full set was active somewhere.

SMILES	MPTP block	aDG glyco up	NR3A LBD binder	procasp7 counter	procasp3 activ
Cc1ccc(-n2nc(C)c3c(=O)[nH]c(C(F)(F)F)nc32)cc1	x	x	x	9.1	2.6
O=c1cc(CSc2nc3ccccc3c(=O)[nH]2)c2ccc(O)cc2o1	3.8	1.7	29.4*	x	x
CC1=NN(C(N)=S)C(=O)C1N=Nc1ccccc1Cl (configuration not stated)	6.2	0.5	3.4	6.5	3.4
COc1ccc2c(c1)C(=O)C(=O)N2CCS(=O)(=O)c1ccccc1	-0.8	1.0	-3.8	1.7	-12.6
Oc1ccc(Cl)cc1C1=NNC(c2cc(Br)cc3c2OCOC3)C1 (configuration not stated)	3.1	-0.9	-5.6	-2.5	-13.6
Cc1ccc(S(=O)(=O)NN=C(c2ccccc2)c2cccs2)cc1	1.0	0.1	x	x	x
O=C(OCC(=O)C12CC3CC(CC(C3)C1)C2)c1ccc(O)cc1O	0.5	-0.1	28.6*	7.4	-1.7
Cc1ccc([C@H]2C[C@H](n3cc(C4CC4)nn3)[C@@H](O)CN2CC2CCCCC2)cc1	-0.9	0.2	x	x	x
Cc1ccc(NC(=O)CSc2nc(=O)cc(N)n2-c2ccccc2)cc1	0.1	-0.2	1.0	3.6	-3.0
COC(=O)[C@H](CC(C)C)NS(=O)(=O)c1ccc(F)cc1Br	5.2	0.0	x	x	x
Cc1ccccc1/C=N/n1c(-c2ccccn2)n[nH]c1=S	-0.8	0.0	11.0*	-2.8	-5.7
CN(C)c1oc(-c2ccc(OCc3ccc(Cl)cc3)cc2)nc1C#N	1.9	0.0	29.4*	6.3	0.9
COCCN(C(=O)CSc1nnc(Nc2ccc(C)cc2)s1)c1c(N)n(CC(C)C)c(=O)[nH]c1=O	-0.5	0.0	-0.4	3.1	2.3
Cc1cc(Cl)ccc1OCC(=O)NNC(=O)c1cccs1	0.1	0.1	-1.8	-4.0	1.2
CC(=O)c1cccc(CN2CCC(n3nccc3NC(=O)CCc3ccccc3)CC2)c1	0.3	0.0	14.5*	4.0	8.0
Cc1ccc(S(=O)(=O)Nc2ccc(-c3csc(-c4ccccc4)n3)cc2)cc1	4.1	-0.1	24.4*	2.8	-7.6
Cc1c(NC(=S)NC(=O)c2sc3ccccc3c2Cl)cccc1C(=O)O	-1.5	-0.2	1.6	-5.7	-1.8
O=C(O)c1sccc1S(=O)(=O)N1CCOCC1	-1.0	-0.2	10.6*	-5.2	-1.6
COc1ccc(C(=O)NCCS(=O)(=O)N(C)Cc2ccccc2)cc1	-1.3	0.3	-1.0	8.0	2.5
O=C(N/N=C/c1ccc(Cl)cc1)c1ccc2c(c1)OCO2	0.5	-0.1	-0.5	-9.5	2.4
COc1ccc2cc(CCNS(=O)(=O)c3c(C)cc(C)cc3C)c(=O)[nH]c2c1	-0.2	0.0	-2.4	-0.4	11.8
CC(=O)Nc1ccc(NC(=S)Nc2ccccc2)cc1	-0.5	-0.1	-6.7	-19.1	-8.6
CCC(=O)Nc1nc(C)c(-c2csc(Nc3ccccn3)n2)s1	-1.6	0.0	25.0*	-7.2	-2.5
Cc1cc2nc3n(c2cc1C)CC1CC(C(=O)NCCc2cccs2)N(C)C31 (configuration not stated)	0.1	-0.1	12.9*	-1.0	-4.3
Cc1cccc(C(=O)Nc2ccc(C(=O)/C=C/c3cccnc3)cc2)c1	1.1	-0.4	24.2*	7.9	-4.3
SMILES	MPTP block	aDG glyco up	NR3A LBD binder	procasp7 counter	procasp3 activ
Nc1c2c(nc3sc4c(c13)CCCC4)-c1ccccc1CC2	9.1	0.4	22.5*	7.7	-5.1
O=C(Nc1cccc(C(=O)N2CCOCC2)c1)c1cccnc1	0.9	-0.2	10.5*	19.3	1.9
O=C(/C=C/c1ccccc1)Nc1cccnc1	-1.2	0.1	30.3*	6.1	7.5
Cc1ccc(S(=O)(=O)N2CCN(C(=O)COC(=O)COc3ccccc3C(C)C)CC2)c(C)c1	0.0	0.0	3.1	x	x
COc1ccc(NS(=O)(=O)c2cc(N)ccc2N2CCCC2)cc1	0.7	-1.0	-2.3	-14.9	-3.0
O=C(Nc1ccc2nc(-c3cccs3)[nH]c2c1)c1cccs1	-0.3	0.0	25.6*	-7.2	-4.6
COC(=O)c1cccc(NS(=O)(=O)c2ccc(OC)cc2)c1C	1.9	0.4	0.3	4.0	8.9
NC1=NC(=O)/C(=C/c2cccc(F)c2)S1	0.4	-0.1	-1.1	-6.3	3.0
CN(C)CCC(c1ccc(Cl)cc1)c1ccccn1 (configuration not stated)	0.0	-0.2	15.7*!	-10.1	8.0
CCCCNC1=CC(=O)C(=O)c2ccccc21	2.5	6.9*	1.3	3.0	0.7
CC(Oc1ccccc1F)C(=O)NNC(=O)C1CC(=O)N(c2ccc3c(c2)OCCO3)C1 (configuration not stated)	0.2	-0.1	2.1	10.4	8.5
COCCNC(=O)/C(C#N)=C/c1ccc(-c2ccc(OC)cc2[N+](=O)[O-])o1	-0.6	-0.3	0.1	8.4	0.4
COc1ccc(-c2csc3ncnc(N4CCN(Cc5ccccc5)CC4)c23)cc1	1.0	0.5	14.4*	3.0	2.5
CC(C)(C)C(=O)/C=C/c1ccc(Oc2ccccc2)cc1	1.4	0.2	10.3*	x	x
Cc1ccc(C)c(N2CCN(S(=O)(=O)c3ccc4c(c3)CC(=O)N4C)CC2)c1	-2.5	-0.2	-3.8	10.5	4.5
FC(F)(F)c1cccc(NC(=S)NCCc2ccccn2)c1	10.2	0.4	-7.9	-1.4	-1.4
COc1ccc(N2CCC(CNC(=O)Nc3cccc(OC)c3)C2)cc1 (configuration not stated)	0.2	-0.6	-5.0	-10.0	-8.2
Cc1ccc(-c2nnn3c2nc(NCCc2ccc(S(N)(=O)=O)cc2)c2ccccc23)cc1	2.1	-0.2	85.6*	-2.5	3.9
CCC1CCCN1Cn1cnc2c([nH]c3ccccc32)c1=O (configuration not stated)	0.8	0.2	0.7	11.6	12.7
Clc1nssc1=Nc1nncs1	2.5	0.0	25.0*	-36.5	-25.8
Cc1ccc(NC(=O)c2cccs2)cc1NC(=O)c1ccco1	0.0	0.0	3.3	10.5	8.3
Cc1cc(C)c(OC2(c3ccccc3)OC(=O)c3ccccc32)c(C)c1 (configuration not stated)	7.1	0.0	15.7*	-4.0	2.3

Screening data from PubChem BioAssay.
